The source of these data is ChEMBL document CHEMBL3526003, “Pharmacokinetics of the monohydroxy derivative of oxcarbazepine and its enantiomers after a single intravenous dose given as racemate compared with a single oral dose of oxcarbazepine” (Drug Metab Dispos, 2011).

Data set [1] can be described thus: Drug excretion in human urine assessed as total amount of drug eliminated treated with oxcarbazepine at 300 mg, po administered as one-film coated tablet by high-performance liquid chromatography. The data set is classed as ADME, organism-based. The note with it: read-out: Ae. Summed up:
(§1)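 300 mg oral tablet given to 12 healthy adults. Urine was collected in fractions up to 72 h and kept at 2–8 °C, then frozen at -20 °C. Analytes were measured by HPLC before and after β-glucuronidase hydrolysis (pH 6.7, 37 °C, about 15 h). Renal clearance was Ae/plasma AUC. Urinary terminal half-life came from log-linear slopes between 4–18 h and 40–64 h.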

Data set [2] is described as follows: Renal clearance in human treated with oxcarbazepine at 300 mg, po administered as one-film coated tablet by high-performance liquid chromatography. The data set is classed as ADME, organism-based, Kidney. The note with it: in vivo. In short, it runs like this:
as §1

A short description of data set [3]: Apparent terminal half life in human plasma treated with oxcarbazepine at 300 mg, po administered as one-film coated tablet by high-performance liquid chromatography. The data set is classed as ADME, organism-based. The settings on record: read-out: betat1/2(app) (converted). Summed up: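 Healthy adult volunteers (6 male, 6 female), randomized two-way crossover with at least one week washout; single oral 300 mg film-coated oxcarbazepine tablet, fasting. Heparinized plasma sampled 0–72 h post dose, stored -80 C; MHD enantiomers quantified by enantioselective HPLC.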

Data set [4] is described as follows: Terminal half life in human urine treated with oxcarbazepine at 300 mg, po administered as one-film coated tablet by high-performance liquid chromatography. The data set is classed as ADME, organism-based. The settings on record: read-out: beta t1/2 (converted). In short, it runs like this: as §1
Data set [5] can be described thus: Renal clearance in human treated with monohydroxy derivative of OXC at 250 mg, iv administered as infusion over 30 mins by high-performance liquid chromatography. The data set is classed as ADME, organism-based, Kidney. The note with it: in vivo. Summed up:
(§2)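 250 mg racemic MHD infused intravenously over 30 min to 12 healthy adults. Plasma was drawn at 0 to 30 min and up to 72 h, and urine was fractionated to 72 h. Enantioselective HPLC was used. Renal clearance was Ae/AUC; Vss was CL_T·MRT (AUMC/AUC). Urinary half-life came from log-linear slopes between 4–18 h and 40–64 h.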

Data set [6] in a line: Apparent terminal half life in human plasma treated with monohydroxy derivative of OXC at 250 mg, iv administered as infusion over 30 mins by high-performance liquid chromatography. The data set is classed as ADME, organism-based. The note with it: read-out: betat1/2(app) (converted). In short, it runs like this: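 Healthy adult volunteers (6 male, 6 female), randomized two-way crossover with at least one week washout; single 250 mg racemic MHD infused i.v. over 30 min. Heparinized plasma sampled 0–30 min then 1–72 h after start of infusion, stored -80 C; enantiomers quantified by enantioselective HPLC.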

Data set [7] in a line: Volume of distribution at steady state in human treated with monohydroxy derivative of OXC at 250 mg, iv administered as infusion over 30 mins by high-performance liquid chromatography. The data set is classed as ADME, organism-based. The settings on record: in vivo, read-out: Vdss. In short, it runs like this:
as §2

Data set [8] in a line: Terminal half life in human urine treated with monohydroxy derivative of OXC at 250 mg, iv administered as infusion over 30 mins by high-performance liquid chromatography. The note with it: read-out: beta t1/2 (converted). The data set is classed as ADME, organism-based. In short, it runs like this: as §2
The nature of data set [9]: Tmax in human treated with oxcarbazepine at 300 mg, po administered as one-film coated tablet by high-performance liquid chromatography. The data set is classed as ADME, organism-based. The settings on record: in vivo. In short, it runs like this: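 Healthy adults (6 male, 6 female) took a single dose under fasting conditions in an open randomized two-way crossover with at least one week washout. Heparinized plasma was sampled at 0, 1, 2, 3, 4, 6, 8, 10, 24, 32, 48, 56 and 72 h, and stored at -80 C. Analytes were measured by HPLC (UV 210 nm for MHD). Cmax and Tmax are the highest observed concentration and its time relative to dosing.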

Data set [10] in a line: Cmax in human treated with oxcarbazepine at 300 mg, po administered as one-film coated tablet by high-performance liquid chromatography. The data set is classed as ADME, organism-based. Also noted: dose 300 mg, route oral. The note with it: in vivo. In short, it runs like this:
(§3)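 Healthy adults (6 male, 6 female), single 300 mg film-coated tablet by mouth, fasting, in a randomized two-way crossover with at least one week of washout. Venous heparinized blood was drawn at 0–72 h. Plasma was separated at 2200 g and stored at -80 °C. Non-enantioselective and enantioselective HPLC were used. Cmax/tmax were the observed peak; AUC was by linear trapezoidal rule.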

The nature of data set [11]: AUC (0 to 72 hrs) in human treated with monohydroxy derivative of OXC at 150 mg, iv administered as single dose by high-performance liquid chromatography. The settings on record: plasma. Also on record: dose 150 mg, time < 72 hr, route intravenous. The data set is classed as ADME, organism-based. In short, it runs like this:
(§4)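 Pilot ascending-dose study: one healthy subject per level received 150, 200 or 250 mg racemic MHD intravenously as a single dose. Plasma was sampled to 72 h and assayed by non-enantioselective and enantioselective HPLC. AUC(0-72h) was computed by the linear trapezoidal method.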

Data set [12] can be described thus: AUC (0 to 72 hrs) in human treated with monohydroxy derivative of OXC at 200 mg, iv administered as single dose by high-performance liquid chromatography. The data set is classed as ADME, organism-based. Also on record: time < 72 hr, dose 200 mg, route intravenous. The settings on record: plasma. In short, it runs like this:
as §4

Data set [13] in a line: AUC (0 to 72 hrs) in human treated with monohydroxy derivative of OXC at 250 mg, iv administered as single dose by high-performance liquid chromatography. The data set is classed as ADME, organism-based. Also on record: dose 250 mg, time < 72 hr, route intravenous. The settings on record: plasma. In short, it runs like this: as §4
A short description of data set [14]: Total plasma clearance in human treated with monohydroxy derivative of OXC at 150 mg, iv administered as single dose by high-performance liquid chromatography. The data set is classed as ADME, organism-based. In short, it runs like this:
(§5)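 Pilot study: single intravenous racemic MHD at 150, 200 or 250 mg, one subject per dose. Plasma was sampled to 72 h and analysed by HPLC. Total plasma clearance was computed as Dose/AUC, with AUC from the linear trapezoidal rule.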

A short description of data set [15]: Total plasma clearance in human treated with monohydroxy derivative of OXC at 200 mg, iv administered as single dose by high-performance liquid chromatography. The data set is classed as ADME, organism-based. In short, it runs like this: as §5
The nature of data set [16]: Total plasma clearance in human treated with monohydroxy derivative of OXC at 250 mg, iv administered as single dose by high-performance liquid chromatography. The data set is classed as ADME, organism-based. Summed up: as §5
Data set [17] in a line: Tmax in human treated with monohydroxy derivative of OXC at 250 mg, iv administered as infusion over 30 mins by high-performance liquid chromatography. The data set is classed as ADME, organism-based. The note with it: in vivo. In short, it runs like this:
(§6)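 Healthy adults (6 male, 6 female) in an open randomized two-way crossover with at least one week washout. Venous heparinized plasma was sampled at 0, 5, 10, 15, 20, 25 and 30 min and at 1-72 h after the start of infusion, and stored at -80 C. Analytes were measured by non-enantioselective and enantioselective HPLC. Tmax is the observed time of peak concentration, reported as a median.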

Data set [18] can be described thus: Cmax in human treated with monohydroxy derivative of OXC at 250 mg, iv administered as infusion over 30 mins by high-performance liquid chromatography. The data set is classed as ADME, organism-based. Also on record: dose 250 mg, route intravenous. The settings on record: in vivo. Summed up: as §6
Data set [19] is described as follows: Oral bioavailability in human at 300 mg administered as one-film coated tablet by non-enantiospecific assay based high-performance liquid chromatography. The data set is classed as ADME, organism-based. The settings on record: in vivo. Summed up:
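Crossover of 12 healthy adults: 250 mg racemic MHD infused intravenously over 30 min versus a 300 mg oral tablet, with at least one week of washout. Plasma MHD was measured by non-enantioselective HPLC-UV at 210 nm after C18 solid-phase extraction (LOQ 0.1 µmol/L). Bioavailability f was the dose-corrected ratio of oral to intravenous AUC.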

For the next data set, the system named is Plasma. Put plainly: Drug level in human plasma at 400 mg, po. The data set is classed as ADME, cell-free.
Data set [20] in a line: Tmax in human at 300 mg, po administered as one-film coated tablet by high-performance liquid chromatography. The data set is classed as ADME, organism-based. The settings on record: in vivo. Summed up: as §3
Data set [21] in a line: Cmax in human at 300 mg, po administered as one-film coated tablet by high-performance liquid chromatography. The data set is classed as ADME, organism-based. Also noted: dose 300 mg, route oral. The note with it: in vivo. In short, it runs like this: as §3
Data set [22] is described as follows: AUC in human at 300 mg, po administered as one-film coated tablet by high-performance liquid chromatography. The data set is classed as ADME, organism-based. The settings on record: plasma. Summed up:
as §3

For `NC(=O)N1c2ccccc2C[C@@H](O)c2ccccc21`, the dose excreted in data set [1] amounted to 4.85%. This compound also showed a CL renal in [2] of 16.7 mL/min. The half-life is 15.8 h in [3], 7 h in [4], 9 h in data set [6] and 9 h in data set [8]. Besides, the CL renal at 0.5 h in data set [5] was 15 mL/min. Besides, in data set [7], the Vd was 54.7 L. Besides, the time of peak concentration (Tmax) in data set [9] came out at 3.5 h. Moreover, the Cmax in [10] worked out at 3000 nM. Moreover, the AUC(0-t) at 72 h in data set [11] came to 55.7 µM·h; in data set [12], 59.1 µM·h; in data set [13], 132 µM·h. The clearance in data set [14] was 88.3 mL/min; in data set [15], 111 mL/min; in data set [16], 62.2 mL/min.
`NC(=O)N1c2ccccc2[C@@H](O)[C@H](O)c2ccccc21`: the dose excreted in data set [1] was determined as 2.7%. In addition, the results for the Tmax in [9] and in [17] were 24 h and 8 h, respectively. Besides, the values for the Cmax in data set [10] and in data set [18] were 200 nM and 240 nM, respectively.
In the case of `NC(=O)N1c2ccccc2CC(=O)c2ccccc21` [OXCARBAZEPINE], in data set [19], the bioavailability worked out at 99%. In the data set on Plasma, this compound registered a Drug uptake of 2%. The Tmax in data set [20] turned out to be 1 h; in data set [17], 0.5 h. The Cmax in data set [21] came out at 2000 nM; in [18], 80 nM. In addition, the area under the curve (AUC) in data set [22] is 6.8 µM·h.

For orientation: Tmax means the time at which the peak concentration occurs. The Cmax is the peak of the concentration-time curve. What is called AUC(0-t) is the area under the concentration-time curve up to a stated or last time point. The clearance is the volume of plasma or blood freed of the substance per unit of time. A lower clearance goes with inefficient removal. The term bioavailability denotes dose-corrected exposure relative to a reference, in per cent. The term AUC denotes the area under the concentration-time curve, a measure of exposure.
